Data published in ChEMBL document CHEMBL2331279, “Rational design and synthesis of 4-substituted 2-pyridin-2-ylamides with inhibitory effects on SH2 domain-containing inositol 5'-phosphatase 2 (SHIP2)” (Eur J Med Chem, 2013).
The source made the active and inactive calls. No cut-off for these calls is given here.

Key:
[1] = system: Mus musculus; experiment: Antidiabetic activity in db/db mouse assessed as decrease in glucose area under curve at 300 mg/kg, po bid for 10 days by glucose tolerance test relative vehicle treated control; format: functional; conditions: 240 h
In short: (§1)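 Male mice, 8 weeks old, dosed orally twice daily with 300 mg/kg in 0.5% methylcellulose, or vehicle, for 13 days (C57BL/6J) or 10 days (db/db). After a 6 h fast, glucose 2 g/kg given ip. Tail-vein blood sampled at set times and plasma glucose measured by glucometer. AUC calculated. Mean ± SE, n=5-8; ANOVA with Bonferroni test versus vehicle.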

[2] = system: Mus musculus; experiment: Antidiabetic activity in db/db mouse assessed as serum insulin level at 300 mg/kg, po bid for 12 to 13 days measured on day 12 to 13 (reference value: 7.30 +/-1.10 ng/ml); format: functional
[3] = system: Mus musculus; experiment: Toxicity in C57BL/6J mouse assessed as liver weight at 300 mg/kg, po bid for 12 to 13 days measured on day 15 (reference value: 0.74 +/-0.03 gms); format: organism-based; design: dose 300 mg/kg, route oral; conditions: in vivo
[4] = system: Mus musculus; experiment: Toxicity in C57BL/6J mouse assessed as epididymal white adipose tissue weight at 300 mg/kg, po bid for 12 to 13 days measured on day 15 (reference value: 0.03 +/-0.0 gms); format: organism-based; design: dose 300 mg/kg, route oral; conditions: in vivo
[5] = target: T1, Phosphatidylinositol 3,4,5-trisphosphate 5-phosphatase 2 (Mus musculus) (UniProt Q6P549); experiment: Inhibition of SHIP2 in TNF alpha-treated mouse 3T3L1 cells assessed as potentiation of insulin-stimulated Akt phosphorylation at Thr308 at 10 uM treated for 15 mins after TNF alpha challenge for 16 hrs and prior to insulin stimulation measured after 2 hrs by Western blot analysis relative to untreated control; format: cell-based; conditions: 3T3-L1
T1 sequence (whole entry): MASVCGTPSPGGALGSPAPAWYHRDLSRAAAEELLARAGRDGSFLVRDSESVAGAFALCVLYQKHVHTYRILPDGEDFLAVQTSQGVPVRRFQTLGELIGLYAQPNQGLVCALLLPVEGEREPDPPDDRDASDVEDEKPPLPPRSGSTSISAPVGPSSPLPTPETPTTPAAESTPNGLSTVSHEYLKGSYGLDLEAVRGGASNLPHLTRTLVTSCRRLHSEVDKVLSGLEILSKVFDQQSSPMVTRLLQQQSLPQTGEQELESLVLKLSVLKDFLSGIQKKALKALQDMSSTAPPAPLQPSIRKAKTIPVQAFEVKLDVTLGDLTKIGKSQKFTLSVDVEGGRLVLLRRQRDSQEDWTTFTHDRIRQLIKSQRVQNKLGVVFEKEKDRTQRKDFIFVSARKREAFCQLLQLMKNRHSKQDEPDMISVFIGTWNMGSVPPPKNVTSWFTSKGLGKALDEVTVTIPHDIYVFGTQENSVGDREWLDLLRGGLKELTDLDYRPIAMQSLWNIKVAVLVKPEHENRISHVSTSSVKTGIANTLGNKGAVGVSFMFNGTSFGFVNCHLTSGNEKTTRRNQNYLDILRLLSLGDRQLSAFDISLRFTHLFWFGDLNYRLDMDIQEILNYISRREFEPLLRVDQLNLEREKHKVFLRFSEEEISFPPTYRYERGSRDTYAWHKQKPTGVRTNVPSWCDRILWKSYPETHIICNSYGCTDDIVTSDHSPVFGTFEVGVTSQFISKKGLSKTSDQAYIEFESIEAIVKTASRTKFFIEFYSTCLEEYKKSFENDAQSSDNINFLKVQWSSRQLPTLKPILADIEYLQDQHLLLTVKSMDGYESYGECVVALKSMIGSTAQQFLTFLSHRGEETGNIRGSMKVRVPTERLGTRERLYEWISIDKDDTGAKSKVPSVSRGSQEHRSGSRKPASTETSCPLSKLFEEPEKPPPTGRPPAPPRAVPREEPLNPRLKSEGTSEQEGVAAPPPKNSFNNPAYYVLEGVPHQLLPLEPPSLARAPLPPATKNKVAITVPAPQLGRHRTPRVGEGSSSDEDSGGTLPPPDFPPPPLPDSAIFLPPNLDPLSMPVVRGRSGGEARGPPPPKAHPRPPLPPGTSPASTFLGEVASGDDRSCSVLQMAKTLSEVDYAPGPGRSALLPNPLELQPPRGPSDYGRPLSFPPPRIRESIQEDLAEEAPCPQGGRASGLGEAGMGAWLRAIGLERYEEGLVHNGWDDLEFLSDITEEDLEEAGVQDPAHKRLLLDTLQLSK
In short: (§2)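 3T3-L1 fibroblasts differentiated into adipocytes, then serum-starved 16 h with TNFα 20 ng/mL. Treated with compound 10 µM or 0.1% DMSO for 15 min, then stimulated with 17 nM insulin at 37 °C for 2 h. Cells lysed on ice at pH 7.5 and Thr308 phospho-Akt measured by western blot. Results given as fold change versus TNFα+insulin control. Mean ± SE.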

[6] = system: Mus musculus; experiment: Antidiabetic activity in db/db mouse assessed as decrease in glucose intolerance at 300 mg/kg, po bid for 10 days by glucose tolerance test; format: functional, organism-based; design: dose 300 mg/kg; in short: as §1
[7] = system: Mus musculus; experiment: Toxicity in C57BL/6J mouse assessed as effect on glucose tolerance at 300 mg/kg, po bid for 13 days by glucose tolerance test; format: organism-based; design: dose 300 mg/kg, route oral; conditions: in vivo, 312 h; in short: as §1
[8] = system: Mus musculus; experiment: Toxicity in C57BL/6J mouse assessed as serum insulin level at 300 mg/kg, po bid for 12 to 13 days measured on day 15 (reference value: 0.25 +/-0.11 ng/ml); format: organism-based; design: dose 300 mg/kg, route oral; conditions: in vivo
[9] = system: Mus musculus; experiment: Toxicity in C57BL/6J mouse assessed as fasting plasma glucose level at 300 mg/kg, po bid for 12 to 13 days measured on day 15 (reference value: 78 +/-6 mg/dl); format: organism-based; design: dose 300 mg/kg, route oral; conditions: in vivo
[10] = system: Mus musculus; experiment: Toxicity in C57BL/6J mouse assessed as food intake at 300 mg/kg, po bid for 12 to 13 days measured on day 10 (reference value: 3.72 +/-0.23 gms/day); format: organism-based; design: dose 300 mg/kg, route oral; conditions: in vivo
[11] = target: T1, Phosphatidylinositol 3,4,5-trisphosphate 5-phosphatase 2 (Mus musculus); experiment: Inhibition of SHIP2 in mouse 3T3L1 cells assessed as reduction of TNF-alpha induced decrease in insulin-stimulated Akt phosphorylation at Thr308 at 10 uM treated for 15 mins after TNF alpha challenge for 16 hrs and prior to insulin stimulation measured after 2 hrs by Western blot analysis; format: cell-based; conditions: 3T3-L1; in short: as §2

Row | SMILES | inhibition in vivo at 300 mg/kg [1] | Activity [2] | Activity [3] | Activity [4] | fold change (FC) [5] | inhibition [6] | Activity [7] | Activity [8] | Activity [9] | Activity [10] | inhibition [11]
1 | C[C@H](NC(=O)c1sccc1OCc1ccc(Cl)cc1)c1ccccc1 | 14% | 9.95 ng/mL | 0.73 g | 0.02 g | 1.2 | Active | Non-toxic | 0.1 ng/mL | 87 mg/dL | 4.1 g/day | 
2 | O=C(Cc1c(F)cccc1F)Nc1cc(OCc2ccc(Cl)cc2)ccn1 | 16% | 6.86 ng/mL | 0.86 g | 0.02 g | 1.3 | Active | Non-toxic | 0.21 ng/mL | 88 mg/dL | 3.94 g/day | Active
